The values that follow come from ChEMBL document CHEMBL1828544, “Structural modification of honokiol, a biphenyl occurring in Magnolia officinalis: the evaluation of honokiol analogues as inhibitors of angiogenesis and for their cytotoxicity and structure-activity relationship” (J Med Chem, 2011).

In general, IC50 refers to the concentration at which inhibition is half-maximal. A word on the inhibition: it is the relative decrease from the control value, in per cent.

Assay [1] has as its system HUVEC. Nature of the assay: Antimigratory activity against human HUVEC cells at 20 uM after 24 hrs by wound-healing assay. In kind it is functional, cell-based. The procedure, abridged: (§1)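 HUVEC monolayers grown overnight to confluence on 0.1% gelatin, scratched with pipet tips, washed, then kept in serum-free DMEM with compound (20 or 40 μM) for 24 h at 37 °C, 5% CO2; control serum-free DMEM. Migrated cells counted manually from images at 0 and 24 h, three random fields; three independent experiments, mean ± SE.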

A further assay relates to A549. Nature of the assay: Antiproliferative activity against human A549 cells after 24 hrs by MTT assay. The class given is functional, cell-based. The note with it: A549, 24 h. The procedure, abridged: (§2)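 Cells (5 × 10^3/well) kept at 37 °C, 5% CO2 and treated with varied compound concentrations for 24 h. MTT given for a further 3 h, precipitate dissolved in DMSO, absorbance taken at 570 nm. IC50 calculated from percentage growth relative to untreated control.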

Assay [2] is described as follows: Antiproliferative activity against mouse LL/2 cells after 24 hrs by MTT assay. In kind it is functional, cell-based. The note with it: Lewis lung carcinoma. The procedure, abridged:
as §2
Background: Formazan colour is commonly taken as a measure of viable cells.

Assay [3] has as its system HUVEC. Nature of the assay: Antiangiogenic activity against human HUVEC cells assessed as inhibition of tube formation at 20 uM after 12 hrs by matrigel-based assay relative to honokiol. The class given is functional. The procedure, abridged:
(§3)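 HUVECs (1 × 10^4) in DMEM with compound (20 μM) plated on Matrigel that had set at 37 °C for 45 min; controls got DMEM alone. After 12 h at 37 °C, capillary networks were photographed and intact tubes counted in five random regions. Inhibition expressed as percentage of control.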

The subject of assay [4] is HUVEC. Nature of the assay: Antimigratory activity against human HUVEC cells after 24 hrs by wound-healing assay relative to honokiol. In kind it is functional. The procedure, abridged:
as §1

The species named for assay [5] is Danio rerio. The experiment in a line: Antiangiogenic activity in fli-1:enhanced GFP expressing transgenic zebrafish embryo assessed as inhibition of neovacularisation at 5 uM after 24 hrs relative to control. In kind it is functional. The procedure, abridged:
(§4)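 fli-1:EGFP transgenic zebrafish embryos sorted at about 6 hpf (6 per well), exposed in embryo water to compound at 5–40 μM for 24 h. Then anesthetized with 0.05% 2-phenoxyethanol, photographed and quantified.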

For assay [6], the system named is HUVEC. The experiment in a line: Antimigratory activity against human HUVEC cells assessed as migration rate at 40 uM after 24 hrs by wound-healing assay relative to control. In kind it is functional. The procedure, abridged:
as §1

The test system of a further assay is HepG2. The experiment in a line: Antiproliferative activity against human HepG2 cells after 24 hrs by MTT assay. In kind it is functional, cell-based. The note with it: HepG2, 24 h. The procedure, abridged:
as §2

For assay [7], the species on record is Danio rerio. The experiment in a line: Antiangiogenic activity in fli-1:enhanced GFP expressing transgenic zebrafish embryo assessed as inhibition of intersomitic vessel sprouts after 48 hrs. In kind it is functional, organism-based. The procedure, abridged:
(§5)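 Transgenic fli-1:EGFP zebrafish embryos (GFP across endothelium) sorted at about 6 hpf, 6 per well, with dead or unhealthy ones removed. Compound (10, 20, 40 μM) added to embryo water (0.2 g/L instant ocean salt) from 6 hpf for 48 h. Embryos then anesthetized in 0.05% 2-phenoxyethanol, imaged, and intersomitic and dorsal longitudinal anastomotic vessel sprouts assessed.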

For assay [8], the species on record is Danio rerio. The experiment in a line: Antiangiogenic activity in fli-1:enhanced GFP expressing transgenic zebrafish embryo assessed as inhibition of neovacularisation at 10 uM after 24 hrs relative to control. The class given is functional. The procedure, abridged:
as §4

For assay [9], the system named is HUVEC. Nature of the assay: Antiproliferative activity against human HUVEC cells after 24 hrs by MTT assay. The class given is functional, cell-based. The procedure, abridged:
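Primary HUVECs grown on gelatin in M-199 with 20% FBS, 10 ng/mL bFGF, 2 ng/mL VEGF, 5% CO2, 37 °C. Cells (5 × 10^3/well) exposed to a range of compound concentrations for 24 h. MTT added for 3 h, formazan dissolved in DMSO, absorbance read at 570 nm. IC50 from percentage growth versus untreated control.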

The species entered for assay [10] is Danio rerio. Nature of the assay: Antiangiogenic activity in fli-1:enhanced GFP expressing transgenic zebrafish embryo assessed as inhibition of dorsal longitudinal anastomic vessel sprouts after 48 hrs. The class given is functional, organism-based. The procedure, abridged:
as §5

The test system of assay [11] is HUVEC. The experiment in a line: Antiangiogenic activity against human HUVEC cells assessed as inhibition of tube formation at 20 uM after 12 hrs by matrigel-based assay. In kind it is functional. The procedure, abridged:
as §3

The species named for assay [12] is Danio rerio. Nature of the assay: Antiangiogenic activity in fli-1:enhanced GFP expressing transgenic zebrafish embryo assessed as inhibition of neovacularisation at 20 uM after 24 hrs relative to control. The class given is functional. The procedure, abridged: as §4
The species entered for assay [13] is Danio rerio. Nature of the assay: Antiangiogenic activity in fli-1:enhanced GFP expressing transgenic zebrafish embryo assessed as inhibition of neovacularisation at 40 uM after 24 hrs relative to control. The class given is functional. The procedure, abridged: as §4

The source made the active and inactive calls. The rule behind the calls is not given here.

`C=CCc1cc(C=O)c(O)c(-c2cc(C=O)c(O)c(CC=C)c2)c1`: in the assay on HUVEC [1], the outcome was Active. Further, the IC50 was 30.2 µM with A549, 21.7 µM in assay [2], 10.7 µM in the assay on HepG2 and 15.1 µM with HUVEC [9]. Further, the figures for the “fold change (FC)” value in the assay with HUVEC [3] and in the assay on HUVEC [4] were 2.5 and 1.5, respectively. Besides, the “inhibition (INH)” value was below 25% in the assay filed under Danio rerio [5], 25% in the assay listed under Danio rerio [8] and 50% in the assay listed under Danio rerio [12]. Moreover, in the assay with HUVEC [6], the “Migration rate relative to control” value is given as 21.2%. Further, the inhibition entry in the assay filed under Danio rerio [7] and in the assay listed under Danio rerio [10] was “Dose-dependent effect” in each case. The inhibition at 20 µM in the assay on HUVEC [11] is 21.3%.

In the case of `C=CCc1cc(C=O)c(O)c(-c2ccc(O)c(CC=C)c2)c1`, the result in the assay on HUVEC [1] was Active. In addition, the IC50 worked out at 43.6 µM in the assay with A549, 65.3 µM in [2], 32.9 µM with HepG2 and 46.2 µM in the assay on HUVEC [9]. Besides, the figures for the “inhibition (INH)” value in the assay filed under Danio rerio [5], in the assay listed under Danio rerio [8] and in the assay filed under Danio rerio [12] were below 25%, 25% and 25%, respectively. Besides, the “Migration rate relative to control” value in the assay with HUVEC [6] is recorded as 34.2%. The inhibition at 20 µM in the assay with HUVEC [11] came out at 41.2%.

Turning to `C=CCc1cc(C=O)c(OC)c(-c2ccc(OC)c(CC=C)c2)c1`, the IC50 worked out at 42.6 µM in the assay on A549, 40.8 µM in assay [2], 53.9 µM in the assay with HepG2 and 39.1 µM in the assay with HUVEC [9]. Also, the “inhibition (INH)” value in the assay listed under Danio rerio [5], in the assay filed under Danio rerio [13], in the assay filed under Danio rerio [8] and in the assay listed under Danio rerio [12] was below 25% in each case.

Consider `C=CCc1ccc(OC(C)C)c(-c2ccc(O)c(CC=C)c2)c1`, for which the IC50 with A549 is 53.2 µM; in [2] it was 48.4 µM; with HepG2, 63.5 µM; with HUVEC [9], 65.5 µM. Besides, the “inhibition (INH)” value in the assay filed under Danio rerio [5], in the assay listed under Danio rerio [13], in the assay listed under Danio rerio [8] and in the assay filed under Danio rerio [12] was below 25% each time.

Take `C=CCc1ccc(O)c(-c2ccc(O)c(CC=C)c2)c1` [HONOKIOL]: the outcome in the assay on HUVEC [1] was Active. The values for the IC50 (in [2]; in the assay with HUVEC [9]) were 65.4 µM and 52.6 µM, respectively. Besides, the entries for the “inhibition (INH)” value in the assay filed under Danio rerio [5], in the assay filed under Danio rerio [8] and in the assay listed under Danio rerio [12] were below 25%, 25% and 50%, respectively. In addition, in the assay on HUVEC [6], the “Migration rate relative to control” value is listed as 38.5%. Besides, the inhibition at 20 µM with HUVEC [11] was found to be 51.4%.

Consider `C=CCc1cc(-c2ccc(C(F)(F)F)cc2)ccc1O`, for which the IC50 came to 76 µM in the assay with A549, 74.8 µM in assay [2], 60.3 µM in the assay with HepG2 and 74 µM in the assay with HUVEC [9]. The inhibition entry in the assay listed under Danio rerio [5] is “inactive”. The “inhibition (INH)” value in the assay filed under Danio rerio [13], in the assay listed under Danio rerio [8] and in the assay filed under Danio rerio [12] was below 25% each time.

With `C=CCc1cc(C=O)c(OC)c(-c2ccc(O)c(CC=C)c2)c1`, in the assay on HUVEC [1], the outcome was Active. The IC50 in the assay on A549 was 28.6 µM; in assay [2], 20.4 µM; in the assay on HepG2, 20.9 µM; with HUVEC [9], 32.5 µM. Besides, the “inhibition (INH)” value is reported as below 25% in the assay filed under Danio rerio [5], 25% in the assay listed under Danio rerio [13], below 25% in the assay listed under Danio rerio [8] and 25% in the assay listed under Danio rerio [12]. Also, the “Migration rate relative to control” value with HUVEC [6] amounted to 63.2%. The inhibition at 20 µM with HUVEC [11] came out at 82.5%.

`C=CCc1cc(C=O)c(OCC)c(-c2ccc(OCC)c(CC=C)c2)c1`: the 50% inhibitory concentration (IC50) with A549 came to 39 µM; in assay [2] it was 31.9 µM; with HepG2, 28.5 µM; with HUVEC [9] it was 37.9 µM. In addition, the inhibition result in the assay filed under Danio rerio [5] is “inactive”. Further, the “inhibition (INH)” value in the assay filed under Danio rerio [13], in the assay filed under Danio rerio [8] and in the assay listed under Danio rerio [12] was below 25% in each case.

With `C=CCc1ccc(O)c(-c2ccc(OC)c(CC=C)c2)c1` [METHYLHONOKIOL], in the assay with HUVEC [1], the result was Active. The values for the IC50 (in [2]; in the assay on HepG2; in the assay on HUVEC [9]) were 68.8 µM, 55.3 µM and 55.8 µM, respectively. Moreover, the “inhibition (INH)” value was below 25% in the assay listed under Danio rerio [5], 25% in the assay filed under Danio rerio [13], below 25% in the assay listed under Danio rerio [8] and 25% in the assay listed under Danio rerio [12]. In the assay with HUVEC [6], the “Migration rate relative to control” value is listed as 54.2%. Also, the inhibition at 20 µM in the assay on HUVEC [11] came out at 34.9%.

Take `C=CC(C)(C)c1cc(-c2cccc([N+](=O)[O-])c2)ccc1O`: the IC50 in the assay with A549 was 64 µM; in assay [2], 45.1 µM; in the assay with HepG2, 56 µM; in the assay on HUVEC [9], 77 µM. The inhibition entry in the assay listed under Danio rerio [5] and in the assay filed under Danio rerio [8] was “inactive” each time. The “inhibition (INH)” value in the assay listed under Danio rerio [13] and in the assay listed under Danio rerio [12] was below 25% throughout.
